Test results from ChEMBL document CHEMBL1157639, “Identification of inhibitors of drug-resistant Candida albicans strains from a library of bicyclic peptidomimetic compounds” (2010).

Experiments:
[1] = target: Secreted aspartic protease 2 (Candida albicans) (UniProt P0CS83); test: Inhibition of Candida albicans SAP2 at 10 uM by spectrophotometry relative to pepstatin A
Procedure, shortened: (§1)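 Sample was mixed with 1% (w/v) BSA substrate in 50 mM sodium citrate, pH 3.2, plus SAP2 protease (1 μg/mL stock solution) and incubated 30 min at 37 °C. The reaction was stopped with 10% TCA, kept 30 min on ice, and centrifuged; supernatant A280 was read. Percent inhibition was taken from ΔOD, with control proteinase minus proteinase plus pepstatin A set as 100%.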

[2] = target: Secreted aspartic protease 2 (Candida albicans) (UniProt P0CS83); test: Inhibition of Candida albicans SAP2 at 10 uM by spectrophotometry; procedure, shortened: as §1
[3] = target: Secreted aspartic protease 2 (Candida albicans) (UniProt P0CS83); test: Inhibition of Candida albicans SAP2 at 20 uM by spectrophotometry relative to pepstatin A; procedure, shortened: as §1

Secreted aspartic protease 2 (Candida albicans), sequence (P0CS83 57-398 limits assumed): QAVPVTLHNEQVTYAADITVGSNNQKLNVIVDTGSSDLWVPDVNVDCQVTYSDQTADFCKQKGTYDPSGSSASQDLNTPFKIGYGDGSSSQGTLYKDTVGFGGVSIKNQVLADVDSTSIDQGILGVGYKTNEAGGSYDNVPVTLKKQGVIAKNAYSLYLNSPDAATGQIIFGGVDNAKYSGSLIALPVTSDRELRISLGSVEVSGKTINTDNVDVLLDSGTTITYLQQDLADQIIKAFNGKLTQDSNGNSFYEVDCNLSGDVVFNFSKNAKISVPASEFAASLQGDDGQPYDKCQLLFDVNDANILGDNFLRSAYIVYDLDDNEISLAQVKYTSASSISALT

Row | inhibition [1] [%] | inhibition [2] [%] | inhibition [3] [%] | SMILES
1 | 18 | 4 |  | CNC(=O)[C@@H]1O[C@H]2CN(Cc3ccccc3)C(=O)[C@@H]1O2
2 | 87 | 29 |  | CNC(=O)[C@@H]1O[C@@H]2O[C@H]1C(=O)N(Cc1ccccc1)[C@H]2Cc1ccccc1
3 | 87 | 17 |  | CCOC(=O)N1CCN(C(=O)[C@@H]2O[C@@H]3O[C@H]2C(=O)N(Cc2ccccc2)[C@H]3Cc2ccccc2)CC1
4 | 73 | 36 |  | CCCNC(=O)[C@@H]1O[C@@H]2O[C@H]1C(=O)N(Cc1ccccc1)[C@H]2Cc1ccccc1
5 | 73 | 36 |  | O=C(NC1CCCCC1)[C@@H]1O[C@@H]2O[C@H]1C(=O)N(Cc1ccccc1)[C@H]2Cc1ccccc1
6 | 87 | 22 |  | CC(NC(=O)[C@@H]1O[C@H]2CN(Cc3ccccc3)C(=O)[C@@H]1O2)c1ccccc1 (some centres undefined)
7 |  |  | 29 | CC(C)C[C@H](CO)NC(=O)[C@@H]1O[C@H]2CN(Cc3ccccc3)C(=O)[C@H]1O2
8 |  |  | 35 | CC(C)C[C@@H](CO)N(Cc1ccccc1)C(=O)[C@@H]1O[C@H]2CN(Cc3ccccc3)C(=O)[C@@H]1O2
9 | 40 | 13 |  | O=C([C@@H]1O[C@@H]2O[C@H]1C(=O)N(Cc1ccccc1)[C@H]2Cc1ccccc1)N1CCSCC1
10 | 87 | 17 |  | O=C([C@@H]1O[C@@H]2O[C@H]1C(=O)N(Cc1ccccc1)[C@H]2Cc1ccccc1)N1CCCNCC1
11 |  |  | 71 | O=C(NCCO)[C@@H]1O[C@H]2CN(Cc3ccccc3)C(=O)[C@@H]1O2
12 |  |  | 31 | O=C(N[C@@H](CO)c1ccccc1)[C@@H]1O[C@H]2CN(Cc3ccccc3)C(=O)[C@@H]1O2
13 | 18 | 4 |  | CC(C)CNC(=O)[C@@H]1O[C@H]2CN(Cc3ccccc3)C(=O)[C@@H]1O2
14 | 87 | 17 |  | CCOC(=O)C1CCN(C(=O)[C@@H]2O[C@@H]3O[C@H]2C(=O)N(Cc2ccccc2)[C@H]3Cc2ccccc2)CC1
15 | 18 | 4 |  | CCCCNC(=O)[C@@H]1O[C@H]2CN(Cc3ccccc3)C(=O)[C@@H]1O2
16 | 40 | 13 |  | O=C([C@@H]1O[C@@H]2O[C@H]1C(=O)N(Cc1ccccc1)[C@H]2Cc1ccccc1)N1CCN(CCO)CC1
17 | 42 | 8 |  | C#CCNC(=O)[C@@H]1O[C@@H]2O[C@H]1C(=O)N(Cc1ccccc1)[C@H]2Cc1ccccc1
18 |  |  | 60 | CC(C)C[C@H](CO)NC(=O)[C@H]1O[C@@H]2CN(Cc3ccccc3)C(=O)[C@@H]1O2

Row | inhibition [1] [%] | inhibition [2] [%] | inhibition [3] [%] | SMILES
19 | 18 | 4 |  | O=C(NCc1ccccc1)[C@@H]1O[C@H]2CN(Cc3ccccc3)C(=O)[C@@H]1O2
20 | 87 | 17 |  | CC(C)C[C@@H](CO)NC(=O)[C@@H]1O[C@@H]2O[C@H]1C(=O)N(Cc1ccccc1)[C@H]2Cc1ccccc1
21 | 42 | 8 |  | CCCCCCNC(=O)[C@@H]1O[C@@H]2O[C@H]1C(=O)N(Cc1ccccc1)[C@H]2Cc1ccccc1
22 |  |  | 29 | O=C(N[C@@H](CO)Cc1ccccc1)[C@@H]1O[C@H]2CN(Cc3ccccc3)C(=O)[C@@H]1O2
23 | 42 | 8 |  | CC(NC(=O)[C@@H]1O[C@@H]2O[C@H]1C(=O)N(Cc1ccccc1)[C@H]2Cc1ccccc1)c1ccccc1 (some centres undefined)
24 | 42 | 8 |  | CCCCNC(=O)[C@@H]1O[C@@H]2O[C@H]1C(=O)N(Cc1ccccc1)[C@H]2Cc1ccccc1
25 | 13 | 3 |  | O=C(NC1CC1)[C@@H]1O[C@H]2CN(Cc3ccccc3)C[C@@H]1O2
26 |  |  | 23 | O=C(NCCCO)[C@@H]1O[C@H]2CN(Cc3ccccc3)C(=O)[C@@H]1O2
27 |  |  | 30 | O=C(N[C@H](CO)Cc1ccccc1)[C@@H]1O[C@H]2CN(Cc3ccccc3)C(=O)[C@@H]1O2
28 | 87 | 17 |  | CN(CCN)C(=O)[C@@H]1O[C@@H]2O[C@H]1C(=O)N(Cc1ccccc1)[C@H]2Cc1ccccc1
29 | 42 | 8 |  | O=C(NCC(F)(F)F)[C@@H]1O[C@@H]2O[C@H]1C(=O)N(Cc1ccccc1)[C@H]2Cc1ccccc1
30 | 40 | 13 |  | O=C([C@@H]1O[C@@H]2O[C@H]1C(=O)N(Cc1ccccc1)[C@H]2Cc1ccccc1)N1CCOCC1
31 |  |  | 63 | NCCNC(=O)[C@@H]1O[C@H]2CN(Cc3ccccc3)C(=O)[C@@H]1O2
32 | 87 | 29 |  | CC(C)CCNC(=O)[C@@H]1O[C@@H]2O[C@H]1C(=O)N(Cc1ccccc1)[C@H]2Cc1ccccc1
33 |  |  | 35 | C[C@@H](CO)NC(=O)[C@@H]1O[C@H]2CN(Cc3ccccc3)C(=O)[C@@H]1O2
34 | 87 | 29 |  | O=C(NC1CC1)[C@@H]1O[C@@H]2O[C@H]1C(=O)N(Cc1ccccc1)[C@H]2Cc1ccccc1
35 |  |  | 33 | CC(C)C[C@@H](CO)NC(=O)[C@H]1OC2CN(Cc3ccccc3)C(=O)C1O2 (single isomer, unassigned)

Further lines, the compound ahead of its results:

Row | SMILES | inhibition [1] [%] | inhibition [2] [%] | inhibition [3] [%]
36 | O=C([C@@H]1O[C@H]2CN(Cc3ccccc3)C[C@@H]1O2)N1CCOCC1 | 6 | 2 | 
37 | CN(CCN)C(=O)[C@@H]1O[C@H]2CN(Cc3ccccc3)C[C@@H]1O2 | 6 | 2 | 
38 | C#CCNC(=O)[C@@H]1O[C@H]2CN(Cc3ccccc3)C[C@@H]1O2 | 13 | 3 | 
39 | O=C1[C@@H]2O[C@H](CN1Cc1ccccc1)O[C@H]2C(=O)N1CCC[C@H]1CO |  |  | 48
40 | O=C([C@@H]1O[C@@]2(c3ccccc3)CN(C(c3ccccc3)c3ccccc3)C[C@@H]1O2)N1CCSCC1 | 23 | 6 | 
41 | O=C([C@H]1O[C@H]2CN(Cc3ccccc3)C(=O)[C@@H]1O2)N1CCCCC1 |  |  | 50
42 | CN(CCN)C(=O)[C@@H]1O[C@@]2(c3ccccc3)CN(C(c3ccccc3)c3ccccc3)C[C@@H]1O2 | 23 | 6 | 
43 | CCCCCNC(=O)[C@@H]1O[C@@]2(c3ccccc3)CN(C(c3ccccc3)c3ccccc3)C(=O)[C@@H]1O2 | 0 | 0 | 
44 | O=C([C@@H]1O[C@H]2CN(Cc3ccccc3)C(=O)[C@@H]1O2)N1CCOCC1 | 92 | 31 | 62
45 | O=C([C@@H]1O[C@H]2CN(Cc3ccccc3)C(=O)[C@@H]1O2)N1CCSCC1 |  |  | 58
46 | O=C(NCC(F)(F)F)[C@@H]1O[C@H]2CN(Cc3ccccc3)C(=O)[C@@H]1O2 | 87 | 22 | 
47 | CCOC(=O)C1CCN(C(=O)[C@@H]2O[C@@]3(c4ccccc4)CN(C(c4ccccc4)c4ccccc4)C[C@@H]2O3)CC1 | 23 | 6 | 
48 | CCCCNC(=O)[C@@H]1O[C@@]2(c3ccccc3)CN(C(c3ccccc3)c3ccccc3)C[C@@H]1O2 | 12 | 3 | 
49 | O=C(NCC(F)(F)F)[C@@H]1O[C@@]2(c3ccccc3)CN(C(c3ccccc3)c3ccccc3)C[C@@H]1O2 | 12 | 3 | 
50 | COC(=O)[C@H](CC(C)C)N1C[C@@]2(C)O[C@H](C(=O)N3CCN(Cc4ccccc4)CC3)[C@H](O2)C1=O | 57 | 28 | 
51 | O=C([C@@H]1O[C@@]2(c3ccccc3)CN(C(c3ccccc3)c3ccccc3)C(=O)[C@@H]1O2)N1CCOCC1 | 19 | 5 | 
52 | O=C([C@@H]1O[C@@]2(c3ccccc3)CN(C(c3ccccc3)c3ccccc3)C[C@@H]1O2)N1CCCCC1 | 23 | 6 | 

Row | SMILES | inhibition [1] [%] | inhibition [2] [%] | inhibition [3] [%]
53 | O=C([C@@H]1O[C@H]2CN(Cc3ccccc3)C[C@@H]1O2)N1CCSCC1 | 6 | 2 | 
54 | CCCNC(=O)[C@@H]1O[C@@]2(c3ccccc3)CN(C(c3ccccc3)c3ccccc3)C[C@@H]1O2 | 12 | 3 | 
55 | O=C([C@@H]1O[C@H]2CN(Cc3ccccc3)C(=O)[C@@H]1O2)N1CCN(CCO)CC1 | 92 | 31 | 58
56 | O=C([C@@H]1O[C@H]2CN(Cc3ccccc3)C(=O)[C@@H]1O2)N1CCCNCC1 | 19 | 10 | 63
57 | C#CCNC(=O)[C@@H]1O[C@@]2(c3ccccc3)CN(C(c3ccccc3)c3ccccc3)C[C@@H]1O2 | 12 | 3 | 
58 | CCOC(=O)N1CCN(C(=O)[C@@H]2O[C@@]3(c4ccccc4)CN(C(c4ccccc4)c4ccccc4)C(=O)[C@@H]2O3)CC1 | 19 | 5 | 
59 | CCCCCNC(=O)[C@@H]1O[C@H]2CN(Cc3ccccc3)C(=O)[C@@H]1O2 | 87 | 22 | 
60 | CCCNC(=O)[C@@H]1O[C@H]2CN(Cc3ccccc3)C[C@@H]1O2 | 13 | 3 | 
61 | CC(C)CCNC(=O)[C@@H]1O[C@H]2CN(Cc3ccccc3)C[C@@H]1O2 | 13 | 3 | 
62 | O=C1[C@@H]2O[C@H](CN1Cc1ccccc1)O[C@H]2C(=O)N1CCC[C@@H]1CO |  |  | 34
63 | CCOC(=O)C1CCN(C(=O)[C@@H]2O[C@@]3(c4ccccc4)CN(C(c4ccccc4)c4ccccc4)C(=O)[C@@H]2O3)CC1 | 19 | 5 | 
64 | CC(NC(=O)[C@@H]1O[C@@]2(c3ccccc3)CN(C(c3ccccc3)c3ccccc3)C(=O)[C@@H]1O2)c1ccccc1 (some centres undefined) | 0 | 0 | 
65 | NC(=O)C1O[C@H]2CN(Cc3ccccc3)C(=O)[C@@H]1O2 (single isomer, unassigned) | 18 | 4 | 
66 | O=C([C@@H]1O[C@H]2CN(Cc3ccccc3)C[C@@H]1O2)N1CCCCC1 | 6 | 2 | 
67 | O=C([C@@H]1O[C@@]2(c3ccccc3)CN(C(c3ccccc3)c3ccccc3)C(=O)[C@@H]1O2)N1CCN(CCO)CC1 | 19 | 5 | 
68 | O=C(NC1CCCCC1)[C@@H]1O[C@@]2(c3ccccc3)CN(C(c3ccccc3)c3ccccc3)C(=O)[C@@H]1O2 | 0 | 0 | 
